From ChEMBL document CHEMBL2046400, “Design, synthesis and antitumor activities of novel bis-aryl ureas derivatives as Raf kinase inhibitors” (Bioorg Med Chem, 2012)

How the values were obtained:
[1] = target: T1, RAF proto-oncogene serine/threonine-protein kinase (Homo sapiens, UniProt P04049); experiment: Inhibition of C-Raf kinase-mediated phosphorylation of Mek using [33P]gammaATP after 20 mins by scintillation counting
Outline: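 The reaction was started with [γ-³³P]ATP (about 500 cpm/pmol) and run 20 min at 30 °C. It was then spotted onto a phosphocellulose mat, washed in 1% phosphoric acid, and counted by scintillation.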

MDA-MB-231 = experiment: Antiproliferative activity against human MDA-MB-231 cells after 72 hrs by MTT assay; type: functional, cell-based; details: MDA-MB-231, 72 h
Outline: (§1)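 RPMI-1640 with 10% fetal calf serum, 37 °C, 5% CO₂, 95% humidity. Cells seeded at 5.0 × 10³/well and grown 24 h, then exposed 72 h to a range of compound concentrations. MTT (5 mg/ml solution) added for a further 4 h at 37 °C. Formazan crystals dissolved and absorbance read at 570 nm. Each compound tested three times per cell line. IC50 reported as mean ± SD of three independent experiments.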

SMMC-7721 = experiment: Antiproliferative activity against human SMMC7721 cells after 72 hrs by MTT assay; type: functional, cell-based; details: SMMC-7721, 72 h; outline: as §1
BGC-823 = experiment: Antiproliferative activity against human BGC823 cells after 72 hrs by MTT assay; type: functional, cell-based; details: BGC-823, 72 h; outline: as §1
[2] = target: Serine/threonine-protein kinase PLK1 (Homo sapiens) (UniProt P53350); experiment: Inhibition of PLK1 at 10 uM
[3] = target: Mast/stem cell growth factor receptor Kit (Homo sapiens) (UniProt P10721); experiment: Inhibition of c-KIT at 10 uM
[4] = target: RAC-alpha serine/threonine-protein kinase (Homo sapiens) (UniProt P31749); experiment: Inhibition of AKT1 at 10 uM
[5] = target: T1, RAF proto-oncogene serine/threonine-protein kinase; experiment: Inhibition of c-Raf at 10 uM
[6] = Inhibition of PKA at 10 uM
[7] = target: Tyrosine-protein kinase SYK (Homo sapiens) (UniProt P43405); experiment: Inhibition of SYK at 10 uM
[8] = target: Hepatocyte growth factor receptor (Homo sapiens) (UniProt P08581); experiment: Inhibition of c-MET at 10 uM
[9] = target: Tyrosine-protein kinase Fyn (Homo sapiens) (UniProt P06241); experiment: Inhibition of FYN at 10 uM
[10] = target: Receptor-type tyrosine-protein kinase FLT3 (Homo sapiens) (UniProt P36888); experiment: Inhibition of FLT3 at 10 uM
[11] = target: Platelet-derived growth factor receptor alpha (Homo sapiens) (UniProt P16234); experiment: Inhibition of PDGFRalpha at 10 uM
[12] = target: Tyrosine-protein kinase JAK2 (Homo sapiens) (UniProt O60674); experiment: Inhibition of JAK2 at 10 uM
[13] = target: Vascular endothelial growth factor receptor 2 (Homo sapiens) (UniProt P35968); experiment: Inhibition of KDR at 10 uM
[14] = target: Fibroblast growth factor receptor 1 (Homo sapiens) (UniProt P11362); experiment: Inhibition of FGFR1 at 10 uM
[15] = target: Inhibitor of nuclear factor kappa-B kinase subunit beta (Homo sapiens) (UniProt O14920); experiment: Inhibition of IKKbeta at 10 uM
[16] = target: Focal adhesion kinase 1 (Homo sapiens) (UniProt Q05397); experiment: Inhibition of PTK2 at 10 uM
[17] = target: Macrophage colony-stimulating factor 1 receptor (Homo sapiens) (UniProt P07333); experiment: Inhibition of FMS at 10 uM
[18] = target: Vascular endothelial growth factor receptor 2 (Homo sapiens) (UniProt P35968); experiment: Inhibition of VEGFR2 at 10 uM
[19] = target: Angiopoietin-1 receptor (Homo sapiens) (UniProt Q02763); experiment: Inhibition of TIE2 at 10 uM
[20] = target: Cyclin-dependent kinase 2 (Homo sapiens) (UniProt P24941); experiment: Inhibition of CDK2 at 10 uM
[21] = Inhibition of Abl at 10 uM

T1 sequence (P04049 whole entry): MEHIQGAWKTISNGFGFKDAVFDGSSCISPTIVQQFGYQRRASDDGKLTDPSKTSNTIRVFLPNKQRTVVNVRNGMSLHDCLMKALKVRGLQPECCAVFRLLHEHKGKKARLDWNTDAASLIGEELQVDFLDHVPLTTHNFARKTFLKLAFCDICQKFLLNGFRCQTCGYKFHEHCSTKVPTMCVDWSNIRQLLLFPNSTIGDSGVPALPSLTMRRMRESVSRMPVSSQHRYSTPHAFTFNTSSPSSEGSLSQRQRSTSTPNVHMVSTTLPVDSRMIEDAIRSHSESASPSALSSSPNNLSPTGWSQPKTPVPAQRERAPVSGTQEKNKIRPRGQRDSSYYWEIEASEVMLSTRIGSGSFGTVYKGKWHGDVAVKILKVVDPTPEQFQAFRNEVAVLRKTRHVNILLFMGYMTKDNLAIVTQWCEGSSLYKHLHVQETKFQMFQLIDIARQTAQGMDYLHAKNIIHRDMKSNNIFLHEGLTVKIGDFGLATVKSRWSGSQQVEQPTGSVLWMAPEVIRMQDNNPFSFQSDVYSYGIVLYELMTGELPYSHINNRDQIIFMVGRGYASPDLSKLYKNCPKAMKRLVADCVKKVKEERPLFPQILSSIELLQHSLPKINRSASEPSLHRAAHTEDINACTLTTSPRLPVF
Chain of Vascular endothelial growth factor receptor 2 (Homo sapiens) (P35968 whole entry): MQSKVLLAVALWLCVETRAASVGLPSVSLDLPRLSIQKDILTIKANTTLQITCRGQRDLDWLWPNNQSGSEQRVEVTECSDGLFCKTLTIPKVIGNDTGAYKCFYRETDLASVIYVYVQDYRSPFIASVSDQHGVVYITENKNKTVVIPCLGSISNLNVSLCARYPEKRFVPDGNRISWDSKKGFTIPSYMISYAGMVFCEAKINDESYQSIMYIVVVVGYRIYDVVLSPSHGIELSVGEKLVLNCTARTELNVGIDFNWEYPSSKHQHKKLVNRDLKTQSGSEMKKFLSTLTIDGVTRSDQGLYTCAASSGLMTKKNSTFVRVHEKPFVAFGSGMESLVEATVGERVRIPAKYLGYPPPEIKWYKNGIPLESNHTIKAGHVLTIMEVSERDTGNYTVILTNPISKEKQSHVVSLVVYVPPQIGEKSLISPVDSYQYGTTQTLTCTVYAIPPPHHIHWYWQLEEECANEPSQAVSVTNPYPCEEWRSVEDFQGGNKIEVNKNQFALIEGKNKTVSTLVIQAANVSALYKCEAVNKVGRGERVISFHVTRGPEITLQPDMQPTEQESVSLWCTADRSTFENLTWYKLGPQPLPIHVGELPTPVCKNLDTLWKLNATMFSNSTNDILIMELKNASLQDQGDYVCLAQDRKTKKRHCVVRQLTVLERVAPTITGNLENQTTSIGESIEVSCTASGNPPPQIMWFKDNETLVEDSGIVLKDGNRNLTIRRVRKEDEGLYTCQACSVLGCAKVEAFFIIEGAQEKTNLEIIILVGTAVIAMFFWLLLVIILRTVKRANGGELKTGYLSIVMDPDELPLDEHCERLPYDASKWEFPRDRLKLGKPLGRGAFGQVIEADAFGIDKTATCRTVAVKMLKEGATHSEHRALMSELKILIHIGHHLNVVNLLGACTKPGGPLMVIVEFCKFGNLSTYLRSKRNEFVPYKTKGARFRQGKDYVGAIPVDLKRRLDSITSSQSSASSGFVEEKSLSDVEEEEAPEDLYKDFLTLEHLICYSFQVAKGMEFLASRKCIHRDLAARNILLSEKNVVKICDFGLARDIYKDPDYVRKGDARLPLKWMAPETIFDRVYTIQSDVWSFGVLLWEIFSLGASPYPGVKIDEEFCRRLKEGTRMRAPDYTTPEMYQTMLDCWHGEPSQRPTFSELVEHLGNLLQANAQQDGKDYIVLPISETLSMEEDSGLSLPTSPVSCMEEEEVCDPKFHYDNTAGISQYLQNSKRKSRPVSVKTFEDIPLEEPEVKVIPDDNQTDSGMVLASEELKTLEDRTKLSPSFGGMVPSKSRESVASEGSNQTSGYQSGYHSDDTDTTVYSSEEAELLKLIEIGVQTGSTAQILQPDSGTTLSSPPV
Chain of Receptor-type tyrosine-protein kinase FLT3 (Homo sapiens) (P36888 whole entry): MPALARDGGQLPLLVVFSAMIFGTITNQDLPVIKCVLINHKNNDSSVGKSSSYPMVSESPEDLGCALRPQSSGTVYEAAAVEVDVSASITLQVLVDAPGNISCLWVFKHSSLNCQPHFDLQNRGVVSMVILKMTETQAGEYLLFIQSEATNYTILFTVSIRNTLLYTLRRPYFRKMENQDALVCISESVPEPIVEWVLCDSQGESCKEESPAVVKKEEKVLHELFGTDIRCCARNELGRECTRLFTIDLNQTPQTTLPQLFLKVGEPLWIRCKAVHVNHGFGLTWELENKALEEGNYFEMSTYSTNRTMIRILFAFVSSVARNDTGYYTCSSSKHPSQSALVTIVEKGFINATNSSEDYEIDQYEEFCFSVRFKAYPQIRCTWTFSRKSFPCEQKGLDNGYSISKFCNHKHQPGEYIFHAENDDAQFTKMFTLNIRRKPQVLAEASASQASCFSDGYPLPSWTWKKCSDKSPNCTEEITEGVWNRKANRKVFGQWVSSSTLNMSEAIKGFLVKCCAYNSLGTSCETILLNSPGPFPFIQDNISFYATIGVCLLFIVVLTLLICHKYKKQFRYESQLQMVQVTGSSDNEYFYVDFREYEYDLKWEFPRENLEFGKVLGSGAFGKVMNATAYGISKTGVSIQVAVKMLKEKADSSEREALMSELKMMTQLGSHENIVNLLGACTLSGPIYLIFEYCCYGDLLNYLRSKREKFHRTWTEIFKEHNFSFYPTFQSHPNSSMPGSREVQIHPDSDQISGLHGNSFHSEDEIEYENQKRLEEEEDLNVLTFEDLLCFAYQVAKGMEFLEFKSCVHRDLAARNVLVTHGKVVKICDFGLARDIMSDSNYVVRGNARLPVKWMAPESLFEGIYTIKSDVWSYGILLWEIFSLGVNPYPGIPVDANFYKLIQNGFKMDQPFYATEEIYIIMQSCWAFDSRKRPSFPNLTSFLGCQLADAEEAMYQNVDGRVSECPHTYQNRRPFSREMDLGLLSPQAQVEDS
Chain of Hepatocyte growth factor receptor (Homo sapiens) (P08581 whole entry): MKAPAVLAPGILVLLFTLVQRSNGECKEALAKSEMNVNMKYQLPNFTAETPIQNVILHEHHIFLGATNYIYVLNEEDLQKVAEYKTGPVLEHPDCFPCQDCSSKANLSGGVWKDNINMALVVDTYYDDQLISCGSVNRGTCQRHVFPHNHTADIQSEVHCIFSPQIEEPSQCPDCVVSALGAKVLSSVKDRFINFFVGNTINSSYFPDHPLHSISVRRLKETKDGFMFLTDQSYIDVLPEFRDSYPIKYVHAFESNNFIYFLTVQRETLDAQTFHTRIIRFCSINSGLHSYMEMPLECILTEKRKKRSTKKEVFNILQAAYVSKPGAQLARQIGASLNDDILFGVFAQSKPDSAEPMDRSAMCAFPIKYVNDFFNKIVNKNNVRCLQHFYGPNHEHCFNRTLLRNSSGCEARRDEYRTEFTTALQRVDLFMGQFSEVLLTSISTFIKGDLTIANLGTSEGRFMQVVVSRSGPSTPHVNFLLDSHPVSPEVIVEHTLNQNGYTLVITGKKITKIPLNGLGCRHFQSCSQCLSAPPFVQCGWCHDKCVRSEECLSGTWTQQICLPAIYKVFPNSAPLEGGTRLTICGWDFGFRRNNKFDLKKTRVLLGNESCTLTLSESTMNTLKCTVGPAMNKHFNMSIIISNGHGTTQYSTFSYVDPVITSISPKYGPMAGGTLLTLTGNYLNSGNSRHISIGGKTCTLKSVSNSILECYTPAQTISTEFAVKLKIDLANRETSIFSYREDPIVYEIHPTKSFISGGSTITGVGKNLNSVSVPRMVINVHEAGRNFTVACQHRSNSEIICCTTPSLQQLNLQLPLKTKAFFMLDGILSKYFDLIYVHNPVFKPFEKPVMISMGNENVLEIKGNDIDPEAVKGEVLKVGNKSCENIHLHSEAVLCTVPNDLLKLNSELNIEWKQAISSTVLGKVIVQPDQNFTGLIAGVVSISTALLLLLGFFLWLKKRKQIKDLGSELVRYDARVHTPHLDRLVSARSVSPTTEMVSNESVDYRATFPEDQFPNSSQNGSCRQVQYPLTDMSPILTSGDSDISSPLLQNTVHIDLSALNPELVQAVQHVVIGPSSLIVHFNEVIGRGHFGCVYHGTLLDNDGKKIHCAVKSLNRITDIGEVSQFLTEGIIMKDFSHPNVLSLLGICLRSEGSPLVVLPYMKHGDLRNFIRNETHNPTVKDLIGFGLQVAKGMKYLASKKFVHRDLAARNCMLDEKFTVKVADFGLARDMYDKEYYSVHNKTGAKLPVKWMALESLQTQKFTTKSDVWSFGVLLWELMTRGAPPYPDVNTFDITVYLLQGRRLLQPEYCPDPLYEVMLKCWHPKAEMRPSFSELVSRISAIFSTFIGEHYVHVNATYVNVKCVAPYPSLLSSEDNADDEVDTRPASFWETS
Chain of Tyrosine-protein kinase Fyn (Homo sapiens) (P06241 2-537 limits assumed): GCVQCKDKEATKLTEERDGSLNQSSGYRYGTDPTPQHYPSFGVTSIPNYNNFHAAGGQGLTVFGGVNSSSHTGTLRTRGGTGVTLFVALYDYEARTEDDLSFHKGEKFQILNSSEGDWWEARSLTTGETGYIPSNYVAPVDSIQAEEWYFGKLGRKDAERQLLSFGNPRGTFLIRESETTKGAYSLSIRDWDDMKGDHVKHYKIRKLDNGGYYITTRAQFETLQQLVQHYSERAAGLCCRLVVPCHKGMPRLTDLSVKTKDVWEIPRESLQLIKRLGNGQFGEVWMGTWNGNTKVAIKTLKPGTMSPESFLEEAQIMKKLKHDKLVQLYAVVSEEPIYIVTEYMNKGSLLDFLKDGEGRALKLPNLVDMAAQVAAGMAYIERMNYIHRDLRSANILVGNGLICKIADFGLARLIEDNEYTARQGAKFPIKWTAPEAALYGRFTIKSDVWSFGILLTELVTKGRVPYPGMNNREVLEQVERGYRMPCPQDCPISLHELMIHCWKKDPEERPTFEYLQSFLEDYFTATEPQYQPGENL

| Structure (SMILES) | IC50 [1] [µM] | IC50 (MDA-MB-231) [µM] | IC50 (SMMC-7721) [µM] | IC50 (BGC-823) [µM] | further results |
| --- | --- | --- | --- | --- | --- |
| O=C(Nc1cccc(C(F)(F)F)c1)Nc1ccc(Oc2ccnc(-c3ncc(C(F)(F)F)[nH]3)c2)cc1Cl | 0.0648 | 14.2 | 9.72 | 23.2 |  |
| O=C(Nc1ccc(Oc2ccnc(-c3ncc(C(F)(F)F)[nH]3)c2)cc1)Nc1ccc(Cl)c(C(F)(F)F)c1 | 0.0106 | 1.21 | 1.38 | 13.2 | inhibition [2]: 8.7%; inhibition [3]: 23.9%; inhibition [4]: 11.7%; inhibition [5]: 95.3%; inhibition [6]: 1.3%; inhibition [7]: 20.4%; inhibition [8]: 2.2%; inhibition [9]: 0.4%; inhibition [10]: 17.7%; inhibition [11]: 0%; inhibition [12]: 0%; inhibition [13]: 3.5%; inhibition [14]: 20.2%; inhibition [15]: 5.6%; inhibition [16]: 4.9%; inhibition [17]: 50.8%; inhibition [18]: 36.8%; inhibition [19]: 27.5%; inhibition [20]: 7.8%; inhibition [21]: 44.3% |
| Cc1ccc(NC(=O)Nc2ccc(Oc3ccnc(-c4ncc(C(F)(F)F)[nH]4)c3)cc2Cl)cc1C(F)(F)F | 0.0467 | 10.1 | 8.38 | 33.4 |  |
| O=C(Nc1ccc(Oc2ccnc(-c3ncc(C(F)(F)F)[nH]3)c2)cc1)Nc1ccc(Cl)c(Cl)c1 | 0.0131 | 2.03 | 3.06 | 10.7 |  |
| O=C(Nc1ccc(Oc2ccnc(-c3ncc(C(F)(F)F)[nH]3)c2)cc1Cl)Nc1cc(C(F)(F)F)ccc1Cl | 0.0359 | 7.03 | 5.29 | 14.2 |  |
| O=C(Nc1ccc(Cl)c(Cl)c1)Nc1ccc(Oc2ccnc(-c3ncc(C(F)(F)F)[nH]3)c2)cc1Cl | 0.0165 | 1.77 | 2.49 | 12.7 |  |
| COc1cc(NC(=O)Nc2ccc(Oc3ccnc(-c4ncc(C(F)(F)F)[nH]4)c3)cc2Cl)cc(OC)c1OC |  | > 100 | > 100 | > 100 |  |
| CNC(=O)c1cc(Oc2ccc(NC(=O)Nc3ccc(Cl)c(C(F)(F)F)c3)cc2)ccn1 [SORAFENIB] |  | 7.18 | 6.23 | 10.9 |  |
| O=C(Nc1ccc(Oc2ccnc(-c3ncc(C(F)(F)F)[nH]3)c2)cc1)Nc1cc(C(F)(F)F)ccc1Cl | 0.0759 | 7.83 | 6.84 | 18.4 |  |
| O=C(Nc1ccc(Oc2ccnc(-c3ncc(C(F)(F)F)[nH]3)c2)cc1)Nc1ccc(F)c(Cl)c1 | 0.0692 | 11.3 | 9.69 | 15.7 |  |
| O=C(Nc1ccc(Oc2ccnc(-c3ncc(C(F)(F)F)[nH]3)c2)cc1)Nc1ccc2c(c1)OCO2 |  | 63.2 | 92.4 | > 100 |  |
| O=C(Nc1ccc(Oc2ccnc(-c3ncc(C(F)(F)F)[nH]3)c2)cc1)Nc1cccc(C(F)(F)F)c1 | 0.0878 | 10.7 | 11.7 | 26.2 |  |
| O=C(Nc1ccc(Oc2ccnc(-c3ncc(C(F)(F)F)[nH]3)c2)cc1)Nc1ccc(Br)cc1F | 0.0815 | 25.4 | 44.6 | 66.8 |  |
| COc1ccc(NC(=O)Nc2ccc(Oc3ccnc(-c4ncc(C(F)(F)F)[nH]4)c3)cc2)cc1 |  | 95.4 | > 100 | > 100 |  |
| Cc1cccc(Cl)c1NC(=O)Nc1ccc(Oc2ccnc(-c3ncc(C(F)(F)F)[nH]3)c2)cc1 | 0.12 | 76.6 | 57.9 | 84 |  |
| O=C(Nc1ccc(F)cc1)Nc1ccc(Oc2ccnc(-c3ncc(C(F)(F)F)[nH]3)c2)cc1 | 0.0949 | 38.7 | 36.2 | 23.7 |  |
| O=C(Nc1ccc(F)c(C(F)(F)F)c1)Nc1ccc(Oc2ccnc(-c3ncc(C(F)(F)F)[nH]3)c2)cc1Cl | 0.0777 | 8.21 | 5.72 | 17.7 |  |
| O=C(Nc1ccc(Cl)c(C(F)(F)F)c1)Nc1ccc(Oc2ccnc(-c3ncc(C(F)(F)F)[nH]3)c2)cc1Cl | 0.0221 | 3.77 | 6.52 | 11.1 |  |
| Cc1cc(NC(=O)Nc2ccc(Oc3ccnc(-c4ncc(C(F)(F)F)[nH]4)c3)cc2)no1 | 0.148 | 44.8 | 87.7 | 97.7 |  |
